Assay results as given in ChEMBL document CHEMBL3600357 (J Med Chem, 2015).
Calls of active or inactive are those of the source. The rule behind the calls is not given here.

Legend:
[1] = Octanol water partition coefficient, logP of the compound; format: physicochemical
[2] = Intrinsic clearance in monkey liver microsomes; format: ADME, Macaca mulatta; details: rhesus monkey, read-out: CLH
Rattus norvegicus [3] = assay: Terminal half life in Sprague-Dawley rat at 1 mg/kg, iv; format: ADME, organism-based; details: in vivo
How it was run: (§1)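 Sprague-Dawley rats. IV dose given as a solution in NMP:PEG200 (10:90); 3 mg/kg PO given as a suspension in CMC:water:Tween (0.5:99:0.5). AUC and Cmax dose-normalized to 1 mg/kg. Mean ± SD from four rats.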

Rattus norvegicus [4] = assay: Volume of distribution at steady state in Sprague-Dawley rat at 1 mg/kg, iv; format: ADME, organism-based; details: in vivo
Rattus norvegicus [5] = assay: AUC in Sprague-Dawley rat at 3 mg/kg, po; format: ADME, organism-based; details: in vivo; how it was run: as §1
Rattus norvegicus [6] = assay: Oral bioavailability in Sprague-Dawley rat at 3 mg/kg; format: ADME, organism-based; details: in vivo; how it was run: as §1
[7] = molecular target: E3 ubiquitin-protein ligase Mdm2 (Mus musculus, UniProt P23804); assay: Inhibition of mouse MDM2 by TR-FRET assay
E3 ubiquitin-protein ligase Mdm2, sequence (P23804 whole entry): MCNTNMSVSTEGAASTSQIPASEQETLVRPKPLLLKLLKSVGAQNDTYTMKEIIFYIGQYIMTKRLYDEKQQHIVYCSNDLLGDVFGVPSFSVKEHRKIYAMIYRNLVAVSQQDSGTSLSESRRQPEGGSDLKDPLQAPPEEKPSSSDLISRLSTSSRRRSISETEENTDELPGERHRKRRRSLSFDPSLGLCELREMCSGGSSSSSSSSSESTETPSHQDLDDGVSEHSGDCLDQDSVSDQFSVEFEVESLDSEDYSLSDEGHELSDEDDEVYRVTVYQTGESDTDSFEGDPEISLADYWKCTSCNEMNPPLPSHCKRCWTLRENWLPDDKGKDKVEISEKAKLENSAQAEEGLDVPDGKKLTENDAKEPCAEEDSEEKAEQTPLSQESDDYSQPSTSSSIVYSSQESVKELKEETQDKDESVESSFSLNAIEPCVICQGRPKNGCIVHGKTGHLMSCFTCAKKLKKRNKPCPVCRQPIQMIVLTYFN

[8] = Inhibition of rat MDM2 by TR-FRET assay
Mus musculus = assay: Oral bioavailability in OF1 mouse at 3 mg/kg; format: ADME, organism-based; details: in vivo
[9] = Volume of distribution at steady state in beagle dog at 0.1 mg/kg, iv; format: ADME, organism-based, Canis lupus familiaris; details: in vivo, read-out: Vdss
Canis familiaris [10] = assay: AUC in beagle dog at 0.3 mg/kg, po; format: ADME, organism-based, Canis lupus familiaris; details: in vivo
[11] = Cmax in beagle dog at 0.3 mg/kg, po; format: ADME, organism-based, Canis lupus familiaris; design: dose 0.3 mg/kg, route oral; details: in vivo
Canis familiaris [12] = assay: Oral bioavailability in beagle dog at 0.3 mg/kg; format: ADME, organism-based, Canis lupus familiaris; details: in vivo
[13] = Volume of distribution at steady state in cynomolgus monkey at 0.1 mg/kg, iv; format: ADME, organism-based, Macaca fascicularis; details: in vivo, read-out: Vdss
Cynomolgus monkey [14] = assay: AUC in cynomolgus monkey at 0.3 mg/kg, po; format: ADME, organism-based, Macaca fascicularis; details: in vivo
Cynomolgus monkey [15] = assay: Oral bioavailability in cynomolgus monkey at 0.3 mg/kg; format: ADME, organism-based, Macaca fascicularis; details: in vivo
[16] = molecular target: Apoptosis regulator Bcl-2 (Homo sapiens, UniProt P10415); assay: Inhibition of Bcl2 (unknown origin) assessed as inhibition of Bcl2-Bad interaction by TR-FRET assay
Apoptosis regulator Bcl-2, sequence (P10415 whole entry): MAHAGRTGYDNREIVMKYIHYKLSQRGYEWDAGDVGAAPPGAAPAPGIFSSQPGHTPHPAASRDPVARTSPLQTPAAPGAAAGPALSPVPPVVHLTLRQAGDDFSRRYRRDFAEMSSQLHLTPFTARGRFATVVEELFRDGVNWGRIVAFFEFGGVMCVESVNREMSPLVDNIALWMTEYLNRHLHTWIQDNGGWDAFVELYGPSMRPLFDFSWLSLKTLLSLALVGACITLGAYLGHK

[17] = molecular target: Induced myeloid leukemia cell differentiation protein Mcl-1 (Homo sapiens, UniProt Q07820); assay: Inhibition of Mcl1 (unknown origin) assessed as inhibition of Mcl1-Bak interaction by TR-FRET assay
Induced myeloid leukemia cell differentiation protein Mcl-1, sequence (Q07820 whole entry): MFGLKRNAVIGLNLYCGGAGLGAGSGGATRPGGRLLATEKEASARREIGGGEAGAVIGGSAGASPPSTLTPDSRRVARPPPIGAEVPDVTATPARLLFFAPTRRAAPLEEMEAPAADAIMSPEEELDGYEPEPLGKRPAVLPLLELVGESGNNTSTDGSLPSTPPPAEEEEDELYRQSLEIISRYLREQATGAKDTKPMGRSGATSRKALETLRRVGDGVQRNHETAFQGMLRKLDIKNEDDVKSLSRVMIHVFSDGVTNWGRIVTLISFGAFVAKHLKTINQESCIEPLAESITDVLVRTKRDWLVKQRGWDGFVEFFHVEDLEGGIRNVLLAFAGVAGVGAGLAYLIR

[18] = molecular target: E3 ubiquitin-protein ligase XIAP (Homo sapiens, UniProt P98170); assay: Inhibition of XIAP (unknown origin) assessed as inhibition of XIAP-BIR3 interaction by TR-FRET assay
E3 ubiquitin-protein ligase XIAP, sequence (P98170 whole entry): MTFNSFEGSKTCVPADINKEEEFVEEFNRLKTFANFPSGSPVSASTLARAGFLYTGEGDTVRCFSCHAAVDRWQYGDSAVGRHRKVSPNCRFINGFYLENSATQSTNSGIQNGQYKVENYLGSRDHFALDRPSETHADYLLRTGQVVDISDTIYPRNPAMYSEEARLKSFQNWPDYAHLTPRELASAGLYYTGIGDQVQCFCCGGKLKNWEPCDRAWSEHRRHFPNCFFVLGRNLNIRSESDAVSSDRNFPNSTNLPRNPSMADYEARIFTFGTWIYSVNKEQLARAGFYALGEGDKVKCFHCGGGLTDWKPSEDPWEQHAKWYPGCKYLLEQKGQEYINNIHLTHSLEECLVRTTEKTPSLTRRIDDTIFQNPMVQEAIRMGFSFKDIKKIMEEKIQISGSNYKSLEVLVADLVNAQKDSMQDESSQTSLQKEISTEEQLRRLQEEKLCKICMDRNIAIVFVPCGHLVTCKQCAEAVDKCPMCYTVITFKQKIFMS

[19] = molecular target: Baculoviral IAP repeat-containing protein 2 (Homo sapiens, UniProt Q13490); assay: Inhibition of cIAP (unknown origin) assessed as inhibition of cIAP-BIR3 interaction by TR-FRET assay
Baculoviral IAP repeat-containing protein 2, sequence (Q13490 whole entry): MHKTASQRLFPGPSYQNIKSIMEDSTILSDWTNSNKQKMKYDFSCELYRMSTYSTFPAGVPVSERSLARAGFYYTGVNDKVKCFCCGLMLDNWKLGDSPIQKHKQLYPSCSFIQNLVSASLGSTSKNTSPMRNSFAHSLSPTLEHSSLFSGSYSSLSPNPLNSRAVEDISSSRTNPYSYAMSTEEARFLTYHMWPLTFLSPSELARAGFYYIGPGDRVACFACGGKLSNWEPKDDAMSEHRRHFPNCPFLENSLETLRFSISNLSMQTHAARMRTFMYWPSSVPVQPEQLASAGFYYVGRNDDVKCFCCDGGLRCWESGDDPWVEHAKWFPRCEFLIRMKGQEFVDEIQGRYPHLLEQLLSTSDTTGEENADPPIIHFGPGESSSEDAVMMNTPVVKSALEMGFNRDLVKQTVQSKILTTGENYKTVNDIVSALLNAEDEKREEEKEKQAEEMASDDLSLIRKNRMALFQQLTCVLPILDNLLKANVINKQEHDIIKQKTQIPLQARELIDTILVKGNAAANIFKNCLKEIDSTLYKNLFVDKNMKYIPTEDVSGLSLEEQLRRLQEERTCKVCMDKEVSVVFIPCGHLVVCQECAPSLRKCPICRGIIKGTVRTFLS

HCT-116 = assay: Inhibition of cell proliferation of human HCT116 cells expressing p53
[20] = Inhibition of cell proliferation of human SJSA1 cells expressing p53; details: SJSA-1
Rattus norvegicus [21] = assay: In-vivo inhibition of MDM2/p53 interaction in human SJSA1 cells xenografted rat assessed as increase in MDM2 mRNA level at 30 mg/kg, po measured within 72 hrs post dose by qRT-PCR method; format: functional, organism-based; details: SJSA-1
How it was run: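 SJSA-1 (MDM2-amplified) tumour-bearing rats were dosed at 30 mg/kg. Tumour samples were collected over time, and p21, MDM2 and PUMA mRNA were measured as p53 pharmacodynamic markers, alongside compound levels.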

SJSA-1 [22] = assay: Antitumor activity against human SJSA1 cells xenografted in rat assessed as reduction tumor growth dosed orally on daily basis under q24h regime; format: functional, organism-based
How it was run: (§2)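 SJSA-1 tumour-bearing rats were treated either daily or 3qw (Monday, Wednesday and Friday) across a range of doses, and tumour growth was followed over the treatment course. Plasma AUC0-24 was also determined, along with AUC0-48 for the 3qw schedule.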

SJSA-1 [23] = assay: Antitumor activity against human SJSA1 cells xenografted in rat assessed as reduction tumor growth dosed orally three times per week; format: functional, organism-based; how it was run: as §2
Rattus norvegicus [24] = assay: Toxicity in human SJSA1 cells xenografted dosed rat assessed as induction of histopathological changes at 30 mg/kg, po qd; format: organism-based, SJSA-1; details: in vivo
How it was run: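 Daily treatment of SJSA-1 tumour-bearing rats; histopathology was performed on the 30 mg/kg daily dose group to look for compound-related findings.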

Rattus norvegicus [25] = species on record: Rattus norvegicus; assay: Toxicity in rat assessed as changes in testes parameters; format: organism-based, Testis; details: in vivo
Rattus norvegicus [26] = species on record: Rattus norvegicus; assay: Toxicity in rat assessed as changes in heart parameters; format: organism-based; details: in vivo
Rattus norvegicus [27] = species on record: Rattus norvegicus; assay: Toxicity in female rat assessed as changes in adrenal gland parameters; format: organism-based; details: in vivo
Rattus norvegicus [28] = species on record: Rattus norvegicus; assay: Toxicity in rat assessed as induction of structural changes in testes tubular epithelium; format: organism-based, Testis; details: in vivo
Rattus norvegicus [29] = assay: Toxicity in human SJSA1 cells xenografted rat assessed as change in body weight at 20 mg/kg, po qd (reference value: 1.9 to 6.8%); format: organism-based, SJSA-1; details: in vivo
Rattus norvegicus [30] = assay: Toxicity in human SJSA1 cells xenografted rat assessed as change in body weight at 30 mg/kg, po dosed three times per week (reference value: 1.9 to 6.8%); format: organism-based, SJSA-1; details: in vivo
Rattus norvegicus [31] = assay: Toxicity in human SJSA1 cells xenografted rat assessed as mouse survival at 10 mg/kg, po qd; format: organism-based, SJSA-1; details: in vivo
How it was run: (§3)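 Tolerability was monitored in SJSA-1 tumour-bearing rats during the daily and 3qw (Monday, Wednesday, Friday) treatment schedules. Histopathology was done on all 3qw doses and on the 30 mg/kg daily group.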

Rattus norvegicus [32] = assay: Toxicity in human SJSA1 cells xenografted rat assessed as mouse survival at 20 mg/kg, po qd; format: organism-based, SJSA-1; details: in vivo; how it was run: as §3
Rattus norvegicus [33] = assay: Toxicity in human SJSA1 cells xenografted rat assessed as mouse survival at 30 mg/kg, po qd; format: organism-based, SJSA-1; details: in vivo; how it was run: as §3
Rattus norvegicus [34] = assay: Toxicity in human SJSA1 cells xenografted rat assessed as mouse survival at 30 mg/kg, po dosed 3 times per week; format: organism-based, SJSA-1; details: in vivo; how it was run: as §3
Rattus norvegicus [35] = assay: Toxicity in human SJSA1 cells xenografted rat assessed as mouse survival at 70 mg/kg, po dosed 3 times per week; format: organism-based, SJSA-1; details: in vivo; how it was run: as §3
[36] = AUC (0 to 24 hrs) in human SJSA1 cells xenografted rat assessed as mouse survival at 5 mg/kg, po qd; format: ADME, organism-based, SJSA-1; design: time < 24 hr, dose 5 mg/kg, route oral; details: in vivo
How it was run: (§4)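 Rats bearing MDM2-amplified human SJSA-1 tumors, dosed orally either daily or 3qw (Monday, Wednesday, Friday). Plasma exposure reported as AUC0-24, plus AUC0-48 for the 3qw schedule.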

[37] = AUC (0 to 24 hrs) in human SJSA1 cells xenografted rat assessed as mouse survival at 30 mg/kg, po dosed 3 times per week; format: ADME, organism-based, SJSA-1; design: dose 30 mg/kg, time < 24 hr, route oral; details: in vivo; how it was run: as §4
[38] = AUC (0 to 48 hrs) in human SJSA1 cells xenografted rat assessed as mouse survival at 30 mg/kg, po dosed 3 times per week; format: ADME, organism-based, SJSA-1; design: time < 48 hr, dose 30 mg/kg, route oral; details: in vivo; how it was run: as §4
[39] = AUC (0 to 24 hrs) in human SJSA1 cells xenografted rat assessed as mouse survival at 70 mg/kg, po dosed 3 times per week; format: ADME, organism-based, SJSA-1; design: time < 24 hr, dose 70 mg/kg, route oral; details: in vivo; how it was run: as §4
[40] = AUC (0 to 48 hrs) in human SJSA1 cells xenografted rat assessed as mouse survival at 70 mg/kg, po dosed 3 times per week; format: ADME, organism-based, SJSA-1; design: time < 48 hr, dose 70 mg/kg, route oral; details: in vivo; how it was run: as §4

SMILES: COc1cc2c(cc1OC(C)C)[C@H](c1ccc(Cl)cc1)N(c1ccc(N(C)C[C@H]3CC[C@H](N4CCN(C)C(=O)C4)CC3)cc1)C(=O)C2 [CGM-097]
- logP [1]: 5.8
- microsomal CLint [2]: 26.6 µL/min/mg
- beta t1/2 (Rattus norvegicus [3]): 12.1 h
- Vdss (Rattus norvegicus [4]): 6.4 L/kg
- AUC (Rattus norvegicus [5]): 2.779 µM·h
- F (Rattus norvegicus [6]): 81%
- Ki [7]: 0.0659 µM
- Ki [8]: 0.0474 µM
- F (Mus musculus): 71%
- Vd [9]: 4.2 L/kg
- AUC (Canis familiaris [10]): 5.993 µM·h
- Cmax [11]: 251 nM
- F (Canis familiaris [12]): 74%
- Vd [13]: 2 L/kg
- AUC (Cynomolgus monkey [14]): 3.73 µM·h
- F (Cynomolgus monkey [15]): 57%
- IC50 [16]: > 50 µM
- IC50 [17]: > 50 µM
- IC50 [18]: > 50 µM
- IC50 [19]: > 50 µM
- IC50 (HCT-116): 0.454 µM
- IC50 [20]: 0.353 µM
- inhibition (Rattus norvegicus [21]): Active
- growth inhibition (GI) (SJSA-1 [22]): Dose-dependent effect
- growth inhibition (GI) (SJSA-1 [23]): Dose-dependent effect
- Activity (Rattus norvegicus [24]): Non-toxic
- Activity (Rattus norvegicus [25]): Toxic
- Activity (Rattus norvegicus [26]): Toxic
- Activity (Rattus norvegicus [27]): Toxic
- Activity (Rattus norvegicus [28]): Toxic
- Activity (Rattus norvegicus [29]): 3.4%
- Activity (Rattus norvegicus [30]): 4.5%
- Activity (Rattus norvegicus [31]): Non-toxic
- Activity (Rattus norvegicus [32]): Non-toxic
- Activity (Rattus norvegicus [33]): Non-toxic
- Activity (Rattus norvegicus [34]): Non-toxic
- Activity (Rattus norvegicus [35]): Non-toxic
- AUC at 24 h [36]: 34 µM·h
- AUC at 24 h [37]: 230 µM·h
- AUC at 48 h [38]: 381 µM·h
- AUC at 24 h [39]: 616 µM·h
- AUC at 48 h [40]: 1040 µM·h
